Data set [1] relates to L1210. Nature of the data set: Antitumor activity against mouse L1210 cells subcutaneously xenografted in ip dosed C3H/DBA2 F1 hybrid mouse assessed as increase in host lifespan administered daily for 5 days starting 24 hrs post-tumor implantation. Type of data set: functional. Summed up: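 10⁵ L1210 cells implanted sc above the right axilla into 18.5-22.5-g C3H/DBA2 F1 mice. Daily ip dosing for 5 days from 24 h after implant, as water-soluble salts or as homogenized suspensions in aqueous methylcellulose. Groups of six mice. Increase in life span (T/C% − 100) at the optimum dose (maximal life-span increase, mg/kg/day); 50-day survivors counted.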

Data set [2] has as its system L1210. Nature of the data set: Antitumor activity against mouse L1210 cells intraperitoneally xenografted in ip dosed C3H/DBA2 F1 hybrid mouse assessed as increase in host lifespan administered daily for 5 days starting 24 hrs post-tumor implantation. Type of data set: functional. In outline:
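10⁵ L1210 cells implanted ip into 18.5-22.5-g C3H/DBA2 F1 mice. Daily ip treatment for 5 days from 24 h after implant, as water-soluble salts (methanesulfonate or hydrochloride) or as homogenized suspensions in aqueous methylcellulose. Groups of six mice. Read-out is increase in life span (T/C% − 100) at the optimum dose (maximal life-span increase, mg/kg/day); 50-day survivors counted.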

The nature of data set [3]: Lipophilic-hydrophilic balance, Rm of the compound by reversed-phase partition chromatography. The class given is physicochemical.
For data set [4], the system named is Mus musculus. The experiment in a line: Toxicity in ip dosed mouse assessed as optimum dose that providing maximum increase in life span administered qd for 1 to 5 days. The class given is organism-based. The settings on record: in vivo. In outline:
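Mice were C3H/DBA2 F1 hybrids weighing 18.5-22.5 g. L1210 cells (10^5) were implanted ip or sc above the right axilla. Daily ip treatment began 24 h later and continued for 5 days (dq 1-5), given in water or as a homogenized suspension in aqueous methylcellulose. The optimum dose (mg/kg/day) is the one giving maximum life-span increase (T/C% - 100). Groups were six mice; 50-day survivors were counted.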

Consider `COc1cc(NS(C)(=O)=O)ccc1Nc1c2ccccc2nc2cc(N=[N+]=[N-])ccc12.Cl`, for which the ILS in data set [1] is recorded as 47%; in data set [2] it was 118%. This compound registered a Rm in data set [3] of 0.14. Also, in data set [4], the Activity is 8 mg/kg.

Take `Br.CCCCCCC(=O)N(c1ccc(Nc2c3ccccc3nc3ccccc23)cc1)S(C)(=O)=O`: the figures for the increase in lifespan (ILS) in data set [1] and in data set [2] were 27% and 61%, respectively. In data set [3], this compound displayed a Rm of 0.54. In addition, in data set [4], the Activity was found to be 150 mg/kg.

Consider `Br.CCCCCCCCCCC(=O)N(c1ccc(Nc2c3ccccc3nc3cc(NC(C)=O)ccc23)cc1)S(C)(=O)=O`, for which the ILS in data set [1] was 39%; in data set [2], 64%. The Rm in data set [3] is given as 0.79. Further, the Activity in data set [4] turned out to be 30 mg/kg.

With `CS(=O)(=O)Nc1ccc(Nc2c3ccccc3nc3cc(N=[N+]=[N-])ccc23)cc1.Cl`, the increase in lifespan (ILS) in data set [1] is given as 64%; in data set [2], 216%. The Rm in data set [3] is recorded as -0.02. The Activity in data set [4] was 16 mg/kg.

For the compound `CC(=O)N(c1ccc(Nc2c3ccccc3nc3cc([N+](=O)[O-])ccc23)cc1)S(C)(=O)=O`, the values for the increase in life span (ILS) in data set [1] and in data set [2] were 61% and 138%, respectively. In data set [3], the Rm is on record as -0.08. Besides, the Activity in data set [4] came out at 50 mg/kg.

Take `CCC(C)C(=O)N(c1ccc(Nc2c3ccccc3nc3cc(NC(C)=O)ccc23)cc1)S(C)(=O)=O.Cl` (stereo not given): the increase in lifespan (ILS) in data set [1] is recorded as 31%; in data set [2], 68%. The compound also showed a Rm in data set [3] of 0.38. In addition, in data set [4], the Activity amounted to 50 mg/kg.

Consider `COc1cc(NS(C)(=O)=O)ccc1Nc1c2ccccc2nc2c(C)cccc12`, for which the increase in life span (ILS) in data set [1] is on record as 47%; in data set [2], 111%. In data set [3], this compound showed a Rm of 0.11. Moreover, the Activity in data set [4] was 6 mg/kg.

For `Br.CCCCCCCCCC(=O)N(c1ccc(Nc2c3ccccc3nc3cc(NC(C)=O)ccc23)cc1)S(C)(=O)=O`, the figures for the ILS in data set [1] and in data set [2] were 65% and 98%, respectively. The same compound displayed a Rm in data set [3] of 0.76. The Activity in data set [4] amounted to 50 mg/kg.

For `CCCN(C)/N=N/c1ccc2c(Nc3ccc(NS(C)(=O)=O)cc3OC)c3ccccc3nc2c1.CS(=O)(=O)O`, the figures for the increase in life span (ILS) in data set [1] and in data set [2] were 59% and 100%, respectively. In data set [3], this compound returned a Rm of 0.65. Also, the Activity in data set [4] came to 15 mg/kg.

As to `CN(C)/N=N/c1ccc2c(Nc3ccc(NS(C)(=O)=O)cc3)c3ccccc3nc2c1.Cl`, the ILS in data set [1] amounted to 38%; in data set [2] it was 110%. For the same compound, the Rm in data set [3] is recorded as 0.22. The Activity in data set [4] was 8 mg/kg.

In the case of `CCCCC(=O)N(c1ccc(Nc2c3ccccc3nc3cc([N+](=O)[O-])ccc23)cc1)S(C)(=O)=O`, the ILS in data set [1] was determined as 57%; in data set [2], 91%. Further, in data set [3], the Rm stood at 0.32. For the same compound, the Activity in data set [4] was found to be 26 mg/kg.

On to `Br.CCCCCCCCC(=O)N(c1ccc(Nc2c3ccccc3nc3cc(NC(C)=O)ccc23)cc1)S(C)(=O)=O`, for which the results for the increase in lifespan (ILS) in data set [1] and in data set [2] were 83% and 143%, respectively. For the same compound, in data set [3], the Rm was found to be 0.72. The Activity in data set [4] turned out to be 45 mg/kg.

Turning to `Br.CCCCCCCCCCCC(=O)N(c1ccc(Nc2c3ccccc3nc3cc(NC(C)=O)ccc23)cc1)S(C)(=O)=O`, the figures for the ILS in data set [1] and in data set [2] were 41% and 72%, respectively. This compound returned a Rm in data set [3] of 0.81. The Activity in data set [4] was determined as 30 mg/kg.

In the case of `CCC(=O)N(c1ccc(Nc2c3ccccc3nc3ccccc23)cc1)S(C)(=O)=O.Cl`, the increase in life span (ILS) worked out at 56% in data set [1] and 88% in data set [2]. For the same compound, the Rm in data set [3] was determined as 0.07. Moreover, the Activity in data set [4] is 300 mg/kg.

In the case of `CS(=O)(=O)Nc1ccc(Nc2c3ccccc3nc3cc([N+](=O)[O-])ccc23)cc1`, the ILS in data set [1] is recorded as 43%; in data set [2], 123%. In addition, the Rm in data set [3] is given as -0.07. Moreover, the Activity in data set [4] was found to be 25 mg/kg.

The values are drawn from ChEMBL document CHEMBL3244308, “Potential antitumor agents. 22. Latentiated congeners of the 4'-(9-acridinylamino)methanesulfonanilides” (J Med Chem, 1977).
